A selection: hits, their analogues and other compounds. The true share with any hit is near 9.6%.
bCat KO growth: beta-catenin-lacking colon tumor cell growth suppression. HCT116 beta-catenin knockout viability, CellTiter-Glo, 60 h; hits give low values. AID 818. 140,000 tested, 1.5% active. viability, % at 10 µM;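 active = viability at or under a set limit, the compound median less 4 SD, cut at about 6% in these data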
Lmaj promast: inhibitors of Leishmania major promastigote growth; Leishmania major promastigotes, resazurin fluorescence viability; 200,000 tested, 9% active; AID 1063; inhibition, % at 10 µM; in the data active = inhibition above about 50%;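 note: promastigotes grown with compound for 44 hours at 28 °C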
TNAP inh no acc: blocks human TNAP activity with no phosphate acceptor present. P05186. purified TNAP, CDP-star luminescence, 30 min. inhibition, % at 20 µM. 200,000 tested, 0.26% active. AID 1012;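 active = tissue-nonspecific alkaline phosphatase inhibition above about 50% at 20 µM in the single-dose screen, limit read from the data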
Target sequence (P05186 whole entry, looked up): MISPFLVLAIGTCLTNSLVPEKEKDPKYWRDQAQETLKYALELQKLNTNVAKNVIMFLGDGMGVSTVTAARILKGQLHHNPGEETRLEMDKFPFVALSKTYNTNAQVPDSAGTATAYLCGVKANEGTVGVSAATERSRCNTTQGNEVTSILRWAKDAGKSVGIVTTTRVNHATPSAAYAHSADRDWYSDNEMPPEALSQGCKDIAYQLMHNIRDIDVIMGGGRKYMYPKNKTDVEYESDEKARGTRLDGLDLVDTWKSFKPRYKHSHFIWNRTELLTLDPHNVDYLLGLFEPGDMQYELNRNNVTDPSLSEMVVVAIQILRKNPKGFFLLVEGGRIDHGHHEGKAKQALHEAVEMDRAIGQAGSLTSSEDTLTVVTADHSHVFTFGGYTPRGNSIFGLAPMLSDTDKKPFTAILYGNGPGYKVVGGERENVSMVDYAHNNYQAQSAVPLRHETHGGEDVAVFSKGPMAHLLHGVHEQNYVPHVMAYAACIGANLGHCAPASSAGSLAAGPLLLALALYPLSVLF
TNAP inh hi DEA: TNAP (human) inhibition, high acceptor | purified TNAP, CDP-star luminescence, 1 M DEA | inhibition, % at 20 µM | 200,000 tested, 0.03% active | AID 1135;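 active = over 50% inhibition of tissue-nonspecific alkaline phosphatase at 20 µM in the single-dose screen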
TNAP act hi DEA: increases human TNAP activity under high phosphate acceptor concentration; P05186; purified TNAP, CDP-star luminescence, 1 M DEA, 30 min; hits give high values; 0 = EDTA background, 1 = DMSO-only activity; activation factor at 20 µM; 200,000 tested, under 10 active; AID 1136;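 active = activation factor at least 2 at 20 µM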
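Measured by: Luminescent substrate turnover signal | Test system: Human TNAP | Input: TNAP 1/800 final | Dosing: 20 µM single point | Schedule: 30 min, room temperature | Controls: EDTA wells as negative control, DMSO wells as positive control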
HCT116 PTEN-null: suppresses growth of cells with PTEN deletion; viability, % at 10 µM; HCT116 PTEN-null viability, CellTiter-Glo, 60 h; hits give low values; 140,000 tested, 1.2% active;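 active = viability at or below a set limit, 4 SD under the median of all tested compounds, cut at about 3.7% in these data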;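 note: PTEN knockout HCT116 line with beta catenin targeted HCT116 as companion control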
Of the large screens only hits and unclear results are named; the others gave an inactive call.

OCCNc1nc(Nc2ccccc2)nc(Nc2ccccc2)n1	none
O=C(Nc1nc2ccccc2[nH]1)C1CC1	none (no result: bCat KO growth, HCT116 PTEN-null)
CCCNC(=O)c1ccc(C2SCC(=O)N2CCc2ccccc2)cc1 (centres undefined)	none
CC1CC(=O)N(c2ccc(NCc3ccccc3Cl)c([N+](=O)[O-])c2)C1=O (centres undefined)	Lmaj promast 68
CC(=O)/C(CN1CCCCC1)=N\O	none
CC1(C)CC(=O)C(C(=O)/C=C/c2ccco2)C(=O)C1	none (no result: bCat KO growth, HCT116 PTEN-null)
CN1C(=O)CSc2ccc(NC(=O)N3CCN(c4ccccn4)CC3)cc21	none
Cc1ccc(S(=O)(=O)N2CCOCC2)cc1NC(=O)CN1CCN(c2ccc(O)cc2)CC1	none
O=C(c1ccco1)N1CCN(S(=O)(=O)Cc2ccccc2Cl)CC1	none (no result: bCat KO growth, HCT116 PTEN-null)
COc1cc(/C=N/NC(=O)c2cccnc2)ccc1OS(=O)(=O)c1cc(C)ccc1C	Lmaj promast 97.0
COc1ccc(S(=O)(=O)N(C)C)cc1NC(=O)CSc1nnc(-c2cccnc2)o1	none (no result: bCat KO growth, HCT116 PTEN-null)
N#C/C(=C\C1CC=CCC1)c1nc2ccccc2[nH]1 (centres undefined)	Lmaj promast 95.2
COc1cc(COCC(O)CN2CCN(Cc3ccccc3)CC2)cc(OC)c1OC (centres undefined)	Lmaj promast 88 (no result: bCat KO growth, HCT116 PTEN-null)
O=C1Nc2ccc(Br)cc2/C1=C/C1CC=CCC1 (centres undefined)	Lmaj promast 99 (no result: bCat KO growth, HCT116 PTEN-null)
NC(=O)COC(=O)c1ccc(Cl)c(S(=O)(=O)N2CCCCCC2)c1	none (no result: bCat KO growth, HCT116 PTEN-null)
O=c1c2c(nc(NCCO)n1CC1CCCCC1)-c1ccccc1CC21CCCC1	Lmaj promast 91
Cc1cc(C)c(S(=O)(=O)Nc2ccc(-c3cn4ccccc4n3)cc2)c(C)c1	Lmaj promast 60.8
Cc1ccc(O)c(N=Cc2sc3ccccc3c2Cl)c1	none
CC1CN(CC(O)COC(c2ccc(Cl)cc2)c2ccc(Cl)cc2)CC(C)O1 (centres undefined)	Lmaj promast 67
CC(=O)c1cccc(S(=O)(=O)NCC2CCCCC2)c1	none
O=C(c1ccccc1)c1ccc(N2CCNCC2)cc1	Lmaj promast 75.1
Nc1ccc(N2CCCCCC2)cc1	Lmaj promast 100
O=C(CNC(=O)c1ccc(N2C(=O)c3ccccc3C2=O)cc1)OCC(=O)c1cccc2ccccc12	Lmaj promast 62.1
Cc1ccc(S(=O)(=O)N(C(=O)c2ccncc2)c2ccc(OC(=O)c3ccncc3)c3ccccc23)c(C)c1	Lmaj promast 98.3
CCCCCCCCNC(C)C(O)c1ccc(SC(C)C)cc1 (centres undefined)	bCat KO growth 1.6, Lmaj promast 100.3, HCT116 PTEN-null 1.3
COc1ccc(/C=N/Nc2ccccc2)cc1Cn1nc(C)c([N+](=O)[O-])c1C	Lmaj promast 77
CC1CCN(C(c2ccc(N(C)C)cc2)c2nnnn2Cc2ccc(F)cc2)CC1 (centres undefined)	none
CSc1nc(S(=O)(=O)c2ccc(C)cc2)c(Cl)s1	none (no result: bCat KO growth, HCT116 PTEN-null)
Nc1cc(C(=O)c2ccccc2)ccc1N1CCOCC1	Lmaj promast 54
COc1ccc(CCN(Cc2cc3cccc(C)c3n3nnnc23)C(=O)c2ccncc2)cc1OC	none (no result: bCat KO growth, HCT116 PTEN-null)
CCc1ccc(-c2cc(C(=O)NCc3ccccn3)c3ccccc3n2)cc1	Lmaj promast 97
OC(COC(c1ccc(Cl)cc1)c1ccc(Cl)cc1)CN1CCN(c2ccccn2)CC1 (centres undefined)	Lmaj promast 71
COCCn1c(=O)[nH]c(=O)c2c1nc(-c1cc(Br)c3c(c1)OCO3)n2Cc1ccccc1	none (no result: bCat KO growth, HCT116 PTEN-null)
Cc1cccc(-n2nnc3c(=O)n(CC(=O)Nc4cc(C)on4)cnc32)c1	none (no result: bCat KO growth, HCT116 PTEN-null)
O=c1oc(-c2ccccc2NS(=O)(=O)c2ccc3ccccc3c2)nc2ccccc12	Lmaj promast 92
Clc1ccc(CN(CC2CCCO2)C(c2cccs2)c2nnnn2C2CCCC2)cc1 (centres undefined)	Lmaj promast 55

Screens: PubChem BioAssay, several laboratories
